From ChEMBL document CHEMBL1133662, “Novel 3-aminomethyl- and 4-aminopiperidine analogues of 1-[2-(diphenylmethoxy)ethyl]-4-(3-phenylpropyl)piperazines: synthesis and evaluation as dopamine transporter ligands” (J Med Chem, 2000)

What was measured:
[1] = target: T1, Sodium-dependent noradrenaline transporter (Homo sapiens, UniProt P23975); assay: Inhibition of [3H]NE reuptake by human norepinephrine transporter expressed in HEK293 cells; assay type: cell-based
[2] = target: T2, Sodium-dependent dopamine transporter (Homo sapiens, UniProt Q01959); assay: Inhibition of [125I]RTI-55 binding to dopamine transporter
T2 sequence (Q01959 whole entry): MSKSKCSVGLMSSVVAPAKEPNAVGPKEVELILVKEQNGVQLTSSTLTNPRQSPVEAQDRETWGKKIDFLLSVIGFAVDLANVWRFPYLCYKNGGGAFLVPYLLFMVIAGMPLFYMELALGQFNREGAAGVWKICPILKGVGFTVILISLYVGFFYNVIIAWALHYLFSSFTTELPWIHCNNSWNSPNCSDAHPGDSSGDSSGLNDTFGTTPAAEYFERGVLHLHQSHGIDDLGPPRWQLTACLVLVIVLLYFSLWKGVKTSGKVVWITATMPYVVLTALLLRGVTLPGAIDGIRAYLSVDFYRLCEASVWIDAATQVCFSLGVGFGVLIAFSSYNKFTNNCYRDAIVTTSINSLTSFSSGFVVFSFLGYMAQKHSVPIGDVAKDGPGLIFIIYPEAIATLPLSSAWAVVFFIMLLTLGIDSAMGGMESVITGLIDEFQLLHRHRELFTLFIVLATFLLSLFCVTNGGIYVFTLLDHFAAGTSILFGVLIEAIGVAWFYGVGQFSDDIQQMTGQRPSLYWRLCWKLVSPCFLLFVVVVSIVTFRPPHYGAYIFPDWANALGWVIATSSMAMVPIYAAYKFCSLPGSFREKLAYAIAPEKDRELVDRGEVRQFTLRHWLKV
Procedure, shortened: (§1)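 Membranes from HEK 293 cells expressing human DAT or SERT, lysed in 2 mM HEPES/1 mM EDTA, pelleted at 30000g and resuspended in 0.32 M sucrose (about 15 µg protein per assay). Incubated 90 min at room temperature in the dark, then filtered. Duplicate competition curves; IC50 converted to Ki by Cheng-Prusoff.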

[3] = target: Monoamine transporters; Norepinephrine & dopamine (Homo sapiens) (UniProt Q01959+P23975); assay: Selectivity ratio of NET/DAT; assay type: protein assay
Sequence of Monoamine transporters; Norepinephrine & dopamine (Homo sapiens) (P23975 whole entry, looked up): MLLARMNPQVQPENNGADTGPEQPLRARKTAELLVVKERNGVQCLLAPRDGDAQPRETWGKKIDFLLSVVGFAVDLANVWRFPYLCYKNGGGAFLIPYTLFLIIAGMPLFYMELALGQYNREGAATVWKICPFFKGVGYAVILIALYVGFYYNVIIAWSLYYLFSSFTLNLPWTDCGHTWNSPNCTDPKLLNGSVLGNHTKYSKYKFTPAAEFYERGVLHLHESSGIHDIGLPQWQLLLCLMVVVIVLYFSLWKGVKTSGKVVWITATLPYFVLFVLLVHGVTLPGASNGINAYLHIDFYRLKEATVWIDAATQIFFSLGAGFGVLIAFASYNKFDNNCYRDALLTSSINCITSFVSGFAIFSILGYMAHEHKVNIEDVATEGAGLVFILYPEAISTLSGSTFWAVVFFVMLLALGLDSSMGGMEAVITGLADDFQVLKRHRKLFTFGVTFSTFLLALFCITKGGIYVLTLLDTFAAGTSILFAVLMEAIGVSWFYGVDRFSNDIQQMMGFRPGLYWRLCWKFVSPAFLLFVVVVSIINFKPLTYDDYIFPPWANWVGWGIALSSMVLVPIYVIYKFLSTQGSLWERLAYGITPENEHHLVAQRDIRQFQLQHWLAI
Sequence of Monoamine transporters; Norepinephrine & dopamine (Homo sapiens) (Q01959 whole entry, looked up): as the sequence (Q01959 whole entry) above

[4] = target: Monoamine transporters; serotonin & dopamine (Homo sapiens) (UniProt P31645+Q01959); assay: Selectivity ratio of SERT/DAT; assay type: protein assay
Sequence of Monoamine transporters; serotonin & dopamine (Homo sapiens) (P31645 whole entry, looked up): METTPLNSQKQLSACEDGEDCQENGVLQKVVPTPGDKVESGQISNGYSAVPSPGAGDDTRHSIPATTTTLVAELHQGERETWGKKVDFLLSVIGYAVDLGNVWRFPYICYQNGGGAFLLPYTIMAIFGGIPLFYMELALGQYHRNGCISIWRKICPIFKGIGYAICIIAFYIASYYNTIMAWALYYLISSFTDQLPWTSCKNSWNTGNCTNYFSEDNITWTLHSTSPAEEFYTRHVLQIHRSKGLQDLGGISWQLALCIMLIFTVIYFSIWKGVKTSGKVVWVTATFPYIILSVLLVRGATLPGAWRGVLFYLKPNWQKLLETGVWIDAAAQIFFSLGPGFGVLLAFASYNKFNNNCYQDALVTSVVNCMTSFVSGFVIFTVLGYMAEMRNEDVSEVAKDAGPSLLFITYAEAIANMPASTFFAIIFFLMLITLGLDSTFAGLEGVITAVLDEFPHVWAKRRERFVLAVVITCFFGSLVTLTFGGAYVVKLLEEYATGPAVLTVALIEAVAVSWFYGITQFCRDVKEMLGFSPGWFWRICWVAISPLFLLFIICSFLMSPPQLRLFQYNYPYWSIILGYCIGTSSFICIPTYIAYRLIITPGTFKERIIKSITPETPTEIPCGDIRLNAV
Sequence of Monoamine transporters; serotonin & dopamine (Homo sapiens) (Q01959 whole entry, looked up): as the sequence (Q01959 whole entry) above

[5] = target: T2, Sodium-dependent dopamine transporter; assay: Inhibition of [3H]dopamine reuptake in HEK293 cells expressing human dopamine transporter; assay type: cell-based
Procedure, shortened: (§2)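 Confluent HEK 293 cells expressing human SERT or DAT were scraped into PBS and used as a suspension in Krebs HEPES at 25 °C. Drug (six concentrations, triplicate) was preincubated with cells 10 min. [3H]5-HT or [3H]DA (0.020 µM final) was added for 10 min, then uptake was stopped by filtration onto polyethyleneimine-soaked GF/C filters. IC50 from three independent experiments.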

[6] = Discrimination ratio of [3H]-DA reuptake/DAT binding; assay type: functional
[7] = target: T1, Sodium-dependent noradrenaline transporter; assay: Binding affinity at the norepinephrine transporter was measured using [125I]RTI-55 as a radioligand
[8] = target: T3, Sodium-dependent serotonin transporter (Homo sapiens, UniProt P31645); assay: Inhibition of [3H]5-HT reuptake in HEK293 cells expressing human serotonin transporter; assay type: cell-based; procedure, shortened: as §2
T3 sequence (P31645 whole entry): as the sequence (P31645 whole entry, looked up) above

[9] = Discrimination ratio of [3H]5-HT reuptake/SERT binding; assay type: functional
[10] = target: T3, Sodium-dependent serotonin transporter; assay: Binding affinity for serotonin transporter using [125I]RTI-55; procedure, shortened: as §1

T1 sequence (P23975 whole entry): as the sequence (P23975 whole entry, looked up) above

Work on `Fc1ccc(CCN2CCCC(CNCCOC(c3ccccc3)c3ccccc3)C2)cc1` (configuration not stated) yielded an IC50 [1] of 200 nM, a Ki [2] of 100 nM and a Selectivity ratio [3] of 1.5. The Selectivity ratio [4] was 3.3, the IC50 [5] was 500 nM and the Discrimination ratio [6] was 4.8. It also gave a Ki [7] of 150 nM, an IC50 [8] of 1130 nM and a Discrimination ratio [9] of 3.3. The Ki [10] was 350 nM.
`Fc1ccc(CCNCC2CCCN(CCOC(c3ccccc3)c3ccccc3)C2)cc1` (configuration not stated) showed an IC50 [1] of 190 nM, a Ki [2] of 87 nM and a Selectivity ratio [3] of 2.1. It also gave a Selectivity ratio [4] of 10.2, an IC50 [5] of 364 nM and a Discrimination ratio [6] of 4.2. It also gave a Ki [7] of 190 nM, an IC50 [8] of 1830 nM and a Discrimination ratio [9] of 2.1. It also gave a Ki [10] of 890 nM.
Work on `c1ccc(CN2CCC(NCCOC(c3ccccc3)c3ccccc3)CC2)cc1` yielded an IC50 [1] of 87 nM, a Ki [2] of 83 nM and a Selectivity ratio [3] of 2.1. The Selectivity ratio [4] was 26, the IC50 [5] was 270 nM and the Discrimination ratio [6] was 3.2. It also gave a Ki [7] of 180 nM, an IC50 [8] of 1860 nM and a Discrimination ratio [9] of 0.9. It also gave a Ki [10] of 2160 nM.
Work on `CN(CCc1ccc(F)cc1)CC1CCCN(CCOC(c2ccccc2)c2ccccc2)C1` (configuration not stated) yielded an IC50 [1] of 350 nM, a Ki [2] of 90 nM and a Selectivity ratio [3] of 1.3. The Selectivity ratio [4] was 5.9, the IC50 [5] was 1260 nM and the Discrimination ratio [6] was 14. The Ki [7] was 110 nM, the IC50 [8] was 2130 nM and the Discrimination ratio [9] was 4. It also gave a Ki [10] of 530 nM.
`Fc1ccc(CCNC2CCN(CCOC(c3ccccc3)c3ccccc3)CC2)cc1` showed an IC50 [1] of 170 nM, a Ki [2] of 110 nM and a Selectivity ratio [3] of 0.7. The Selectivity ratio [4] was 2, the IC50 [5] was 320 nM and the Discrimination ratio [6] was 2.9. The Ki [7] was 79 nM, the IC50 [8] was 470 nM and the Discrimination ratio [9] was 2.1. The Ki [10] was 220 nM.
For `c1ccc(CCCN2CCCC(CNCCOC(c3ccccc3)c3ccccc3)C2)cc1` (configuration not stated), the IC50 [1] was 97 nM, the Ki [2] was 18 nM and the Selectivity ratio [3] was 1.3. For the same molecule, the Selectivity ratio [4] was 11.9, the IC50 [5] was 150 nM and the Discrimination ratio [6] was 8.1. The Ki [7] was 23 nM, the IC50 [8] was 820 nM and the Discrimination ratio [9] was 3.8. The Ki [10] was 210 nM.
For `CN(CCOC(c1ccccc1)c1ccccc1)C1CCN(CCCc2ccccc2)CC1`, the IC50 [1] was 200 nM, the Ki [2] was 30 nM and the Selectivity ratio [3] was 1. The Selectivity ratio [4] was 47.3, the IC50 [5] was 330 nM and the Discrimination ratio [6] was 11.1. It also gave a Ki [7] of 29 nM, an IC50 [8] of 1910 nM and a Discrimination ratio [9] of 0.9. It also gave a Ki [10] of 1400 nM.
Molecule `c1ccc(CCCNCC2CCCN(CCOC(c3ccccc3)c3ccccc3)C2)cc1` (configuration not stated) has an IC50 [1] of 48 nM, a Ki [2] of 70 nM and a Selectivity ratio [3] of 0.6. The Selectivity ratio [4] was 4.5, the IC50 [5] was 105 nM and the Discrimination ratio [6] was 1.5. For the same molecule, the Ki [7] was 41 nM, the IC50 [8] was 770 nM and the Discrimination ratio [9] was 2.5. It also gave a Ki [10] of 320 nM.
Work on `c1ccc(CCCN2CCN(CCOC(c3ccccc3)c3ccccc3)CC2)cc1` yielded an IC50 [1] of 165 nM and a Ki [7] of 630 nM.
In the case of `c1ccc(CCCNC2CCN(CCOC(c3ccccc3)c3ccccc3)CC2)cc1`, the IC50 [1] is reported as 230 nM, the Ki [2] is reported as 160 nM and the Selectivity ratio [3] is reported as 0.8. The Selectivity ratio [4] was 0.4, the IC50 [5] was 390 nM and the Discrimination ratio [6] was 2.5. It also gave a Ki [7] of 120 nM, an IC50 [8] of 390 nM and a Discrimination ratio [9] of 7.1. For the same molecule, the Ki [10] was 55 nM.
With `CN(CCCc1ccccc1)C1CCN(CCOC(c2ccccc2)c2ccccc2)CC1` the IC50 [1] was 180 nM, the Ki [2] was 340 nM and the Selectivity ratio [3] was 0.1. The Selectivity ratio [4] was 0.3, the IC50 [5] was 210 nM and the Discrimination ratio [6] was 0.6. For the same molecule, the Ki [7] was 42 nM, the IC50 [8] was 310 nM and the Discrimination ratio [9] was 3.6. For the same molecule, the Ki [10] was 87 nM.
